Hits are enriched below; roughly 2.4% of the tested compounds scored in any of these assays.
NR2E3 ag-1: NR2E3 agonists in two-hybrid cells, primary screen, cell-based, luminescence, CHO-S, Gal4-NCOR/VP16-NR2E3; actives 0.35% (n = 360,000); luciferase; inhibition of corepressor binding, % at 3.98 µM; Photoreceptor-specific nuclear receptor (Homo sapiens), Q9Y5X4;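 active = inhibition above the mean of all tested compounds plus 3 SD, cut at about 70% in these data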;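 note: higher means lower luciferase signal from less NR2E3 corepressor binding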
Target sequence (Q9Y5X4 whole entry, looked up, the tested form may be a part): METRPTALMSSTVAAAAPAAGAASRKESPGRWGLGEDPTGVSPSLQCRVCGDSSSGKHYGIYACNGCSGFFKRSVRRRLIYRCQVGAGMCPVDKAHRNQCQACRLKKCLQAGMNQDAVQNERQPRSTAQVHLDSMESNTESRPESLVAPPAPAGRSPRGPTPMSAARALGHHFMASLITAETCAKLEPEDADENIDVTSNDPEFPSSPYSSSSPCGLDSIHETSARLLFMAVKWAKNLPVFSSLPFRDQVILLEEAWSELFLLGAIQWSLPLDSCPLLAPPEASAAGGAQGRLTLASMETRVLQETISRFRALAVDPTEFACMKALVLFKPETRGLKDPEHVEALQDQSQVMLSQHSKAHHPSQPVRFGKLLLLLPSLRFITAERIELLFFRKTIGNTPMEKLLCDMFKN
MPTP inh: mitochondrial permeability transition pore inhibitors, primary screen, biochemical, isolated mouse mitochondria, absorbance. Ca2+ swelling absorbance, 30 min. actives 1.4% (n = 360,000). inhibition, % at 10 µM;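 active = inhibition of 50% or more, scaled per plate between neutral and stimulator controls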
Jurkat NFkB inh: inhibitors of induced NF-kB luciferase reporter, primary screen, TCR NF-kB activation inhibitor project, cell-based, luminescence, uHTS; actives 0.53% (n = 330,000); AID 435003, 2010; inhibition, % at 4 µM; Jurkat, PMA/ionomycin-induced NF-kB luciferase reporter; in the data active = inhibition above about 50%
NR2E3 ag-2: inhibitors of NR2E3-RetCOR corepressor binding, primary screen, NR2E3 agonist project, biochemical, TR-FRET, GST-NR2E3, biotin-RetCOR | actives 0.12% (n = 320,000) | 1536-well | AID 2300, 2010 | Photoreceptor-specific nuclear receptor (Homo sapiens), Q9Y5X4 | inhibition of corepressor binding, % at 4.78 µM;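 active = percent inhibition above the cutoff of mean plus 3 SD of all tested compounds, set per screening campaign, cut at about 20% in these data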
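system = GST-tagged NR2E3 plus biotinylated RetCOR corepressor | input = 1.35 nM GST-NR2E3 | also added = 7 nM biotin-RetCOR | schedule = 5 h incubation at 4 °C | measured by = TR-FRET with europium anti-GST and streptavidin-D2, 340 nm excitation | read-out = percent loss of FRET ratio relative to control wells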
aDG glyco act: activators of alpha-DG glycosylation, primary screen, uHTS, Pro5-aDG cells, AlphaScreen. alpha-DG glycosylation AlphaScreen (IIH6); 0% Pro5, 100% B10-LARGE cell signal. actives 0.22% (n = 360,000). activation, % at 10 µM;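 active = activation of at least 8% versus controls, or a plate z-score of at least 8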;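 note: Pro5 are CHO cells carrying HIG-tagged alpha-DG that lacks glycosylation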
697 NFkB inh: inhibitors of PMA/ionomycin-induced NF-kB reporter, 697 cells, primary screen, B-cell NF-kB inhibitor project, cell-based, luminescence, uHTS. 697 B-cell NF-kB luciferase reporter, 16 h. inhibition, % at 4 µM. actives 0.33% (n = 330,000); in the data active = inhibition above about 35%
Rh123 counter: fluorescence retest of MPTP screen hits in isolated mitochondria, single concentration; shares compounds with MPTP inh; membrane potential, Rhodamine 123 fluorescence; inhibition, % at 10 µM; actives 78% (n = 5,000); in the data active = inhibition above about 22%
MPTP abs DR: mitochondrial permeability transition pore inhibitors, dose response, biochemical, absorbance, uHTS hits; shares compounds with MPTP inh; isolated mitochondria swelling; IC50, µM; actives 58% (n = 780); in the data active = IC50 below about 20 µM
MPTP counter DR: fluorescent counter-screen in isolated mitochondria, dose response, counter-screen for MPTP inhibitor project, biochemical, fluorescence, uHTS hits; shares compounds with MPTP inh; actives 49% (n = 780); isolated mitochondria counterscreen, fluorescence read-out; AID 651564, 2012; IC50, µM; in the data active = IC50 below about 80 µM
Of the large screens only hits and unclear results are named; the others gave an inactive call (follow-up assays come after a bar, where shown).

CCOc1ccc(N(CC(=O)NC(C)C)C(=O)CCC(=O)Nc2ccccn2)cc1	none
CCOC(=O)c1ccc(NC(=O)CCc2nc(-c3cccc(C)c3)no2)cc1	MPTP inh 85 | Rh123 counter 91
O=C(C1CC1)N1CCc2cc(Br)cc(S(=O)(=O)NCC3COc4ccccc4O3)c21 (stereo unspecified)	none
CCOc1ccccc1NC(=O)C(C)N1C(=O)c2ccccc2S1(=O)=O (stereo unspecified)	none
Cc1ccc(NC(=O)CC(=O)c2ccc([N+](=O)[O-])cc2)cc1S(=O)(=O)Nc1cccc(Cl)c1	MPTP inh 80.3 | Rh123 counter 55.2
Cc1cccc(C(=O)Nc2cccc3cccnc23)c1	none (no result: NR2E3 ag-2)
CCN(CC)S(=O)(=O)c1ccc(N2CCN(C)CC2)c(NC(=O)CN2C(=O)NC3(CCCCC3)C2=O)c1	none (no result: Jurkat NFkB inh, NR2E3 ag-2, 697 NFkB inh)
COc1cc(/C=N/NC(=O)C23CC4CC(CC(C4)C2)C3)cc(Br)c1O	none
N#C/C(=C\c1cc2ccccc2nc1N1CCCCC1)C(N)=O	none (no result: Jurkat NFkB inh, 697 NFkB inh)
CCCCCCc1cc2cc(C(N)=O)c(=N)oc2cc1O	none (no result: NR2E3 ag-1, MPTP inh, aDG glyco act)
O=C(NC1CCCCC1)c1ccc([N+](=O)[O-])o1	none
Cc1nnc(SC(C(=O)Nc2ccc(Cl)c([N+](=O)[O-])c2)c2ccccc2)[nH]c1=O (stereo unspecified)	MPTP inh 74 | Rh123 counter 51
CCCCOc1ccc(CSCCNC(=S)Nc2ccccc2)cc1	MPTP inh 97.3 | Rh123 counter 94.9
CCOc1ccccc1/C=C/c1onc(C)c1S(=O)(=O)N1CCC(C(=O)NC(C)(C)C)CC1	none
CCc1nc(SCc2nc3ccccc3[nH]2)c2oc3ccccc3c2n1	MPTP inh 69 | Rh123 counter 82
O=C(Nc1ccc(Cl)cc1)Nc1nnc(CSCc2ccccc2)s1	MPTP inh 97 | Rh123 counter 60
CN1C(=O)c2cccc(NCCCN3C(=O)c4ccccc4C3=O)c2C1=O	none
O=C(CSc1nc2nc(-c3cccs3)cc(C(F)(F)F)c2c(=O)[nH]1)Nc1ccc(F)c(F)c1	MPTP inh 76.4 | Rh123 counter 50.3
Cc1ccc(OCC(=O)Nc2sc3c(c2C#N)CC(C)(C)NC3(C)C)cc1	none
Cc1ccc(NC(=O)CSc2ccccc2NC(=O)c2cccc(Cl)c2)cc1Cl	MPTP inh 80 | Rh123 counter inactive | MPTP abs DR inactive | MPTP counter DR 6.3
O=C(NCCc1ccccc1)Nc1ccc(Cl)cc1	MPTP inh 75.9 | Rh123 counter 72.2
Cn1c(SCc2ccccc2[N+](=O)[O-])nnc1-c1cccnc1	none
COc1ccc(N2CSC(=S)N(c3ccc(OC)cc3)C2)cc1	none (no result: Jurkat NFkB inh, NR2E3 ag-2, 697 NFkB inh)
O=[N+]([O-])c1ccc2c(c1N1CCCCC1)=NC1(CCCCC1)[N+]=2[O-]	MPTP inh 58 | Rh123 counter 36
COc1ccccc1C(=O)NNC(=O)c1nn(Cc2ccccc2)c(=O)c2ccccc12	none
O=C(Nc1cc(Cl)cc(Cl)c1)c1cccc(OC(F)F)c1	MPTP inh 96 | Rh123 counter 96
Oc1c(C=C2N=c3ccccc3=N2)sc(=S)n1C1CCCC1	MPTP inh 83.1 | Rh123 counter 49.9
Cc1nc2ccc(F)cc2cc1C(=O)NCc1ccco1	none
CCOC(=O)c1c(C)[nH]c(C(=O)OCC(=O)Nc2cc(Cl)ccc2OC)c1C	none
O=c1[nH]nc(Cc2ccc(-c3cccc(Cl)c3)o2)c2ccccc12	MPTP inh 84 | Rh123 counter 83
Oc1cccc(C(O)CNCc2ccc(OCc3ccc(Cl)cc3Cl)cc2)c1 (stereo unspecified)	MPTP inh 83 | Rh123 counter inactive | MPTP abs DR 6.7 | MPTP counter DR 43
CC1=NC(Nc2nc(C)c3ccccc3n2)=NC(C)(C)C1	MPTP inh 50 | Rh123 counter 45
Cn1cc(NC(=O)Nc2ccc(C(F)(F)F)cc2)c(C(F)(F)F)n1	MPTP inh 66 | Rh123 counter 86
COc1ccc(NC(=O)c2cc(-c3ccccc3O)n[nH]2)cc1Cl	none (no result: NR2E3 ag-2)
CC(NC(=S)NCc1ccc(F)cc1)C12CC3CC(CC(C3)C1)C2 (stereo unspecified)	MPTP inh 80.2 | Rh123 counter 90.3
O=C(C(=O)N1CCC(Cc2ccccc2)CC1)c1ccccc1	none (no result: NR2E3 ag-1, Jurkat NFkB inh, NR2E3 ag-2, 697 NFkB inh)
CCCCCCCCCCCC1N=C(N)NC(CCCO)=C1C(=O)OC (stereo unspecified)	MPTP inh 79.1 (no result: Jurkat NFkB inh, NR2E3 ag-2, 697 NFkB inh) | Rh123 counter inactive
CSC1=NSC2=NC(=O)/C(=C\c3cccs3)C(=N)N12	none (no result: Jurkat NFkB inh, 697 NFkB inh)
S=C(NCCCc1ccccc1)Nc1ccccc1Cl	MPTP inh 86.2 | Rh123 counter 99.8
Cc1ccc2c(c1)nnn2C1CCN(S(=O)(=O)c2cccc(S(=O)(=O)N(C)C)c2)CC1	MPTP inh 88 | Rh123 counter 87
CC(=O)O/N=C/c1c(Cl)n(C)c2ccccc12	none
O=[N+]([O-])c1ccc(NC(=S)NCCc2ccccc2)cc1	MPTP inh 86.6 | Rh123 counter 88.2
O=C(Nc1cccc(C(F)(F)F)c1)c1cc2c(=O)c3ccccc3oc2nc1C(F)(F)F	MPTP inh 75 | Rh123 counter 53
